# “Also recorded” adds a separate entry of the source. Like-named read-outs stand apart in the source and are kept apart here.
# Experiments:
# NHX1 = experiment: Yeast two-hybrid assay, CMD1 with NHX1; assay type: cell-based, Arabidopsis; settings: fig. S1A
# NHX1 to NHX4 = experiment: Yeast two-hybrid assay, CML17 with vacuolar NHX1 to NHX4; assay type: cell-based, Arabidopsis; settings: fig. S1B
# Method in brief: (§1)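 Strain AH109 was cotransformed with NHX C-terminal fragments in pGBKT7 (GAL4 BD) and CML17 or CML18 in pGADT7 (GAL4 AD), selected on YNB-Trp-Leu. Cultures were grown at 28°C to saturation (OD600 ~2), then 5-μl drops of 10-fold dilutions were spotted on YNB-Trp-Leu, -His-Trp-Leu and -Ade-Trp-Leu. Plates were incubated at 28°C for 3–4 days. p53/pSV40 served as positive control, empty vectors as negative.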
# CML18 [1] = experiment: Yeast two-hybrid assay, interaction with CML18; assay type: cell-based, Arabidopsis; settings: C-terminal cytosolic fragments; selective YNB media
# Method in brief: as §1
# AXT3K strain [2] = experiment: Complementation assay, hygromycin B resistance of yeast AXT3K; assay type: cell-based, Saccharomyces cerevisiae
# AXT3K strain [3] = experiment: Growth of AXT3K in pH-buffered liquid media with hygromycin B; assay type: cell-based, Saccharomyces cerevisiae; settings: buffered at acidic or neutral pH; OD600 after 24h
# Method in brief: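 Strain AXT3K (ena1-4, nha1 and nhx1 deletions; HygB-sensitive) carried NHX1 alleles in pDR195, selected on YNB lacking His and Ura. Cultures were grown overnight at 30°C and adjusted to OD600 0.5. Then 20 μl was inoculated into 200 μl liquid medium per well and serially diluted 10-fold. Incubation was at 30°C, with OD600 read at 24 and 48 h. Three independent transformants were tested per construct.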
# yeast vacuoles = experiment: Vacuolar pH of yeast by BCECF-AM; assay type: cell-based, Saccharomyces cerevisiae; settings: n = 8
# CML18 [4] = experiment: Bimolecular fluorescence complementation, interaction with CML18; assay type: cell-based, Arabidopsis; settings: leaves of N. benthamiana
# Method in brief: (§2)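 Agrobacterium GV3101 carrying BiFC constructs was co-infiltrated with a p19-transformed strain into 5- to 6-week-old N. benthamiana leaves. Full-length NHX1 or NHX2 and CML18 were each fused to complementary halves of eYFP. Empty pSPYCE(M) served as negative control. The lower epidermis was imaged by confocal microscopy (515-nm laser, 60× objective) under constant imaging settings, using a YFP filter.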
# NHX2 = experiment: Bimolecular fluorescence complementation, interaction with NHX2; assay type: cell-based, Arabidopsis; settings: leaves of N. benthamiana
# Method in brief: as §2
# C terminus of NHX1 = experiment: Yeast two-hybrid assay, dimerization with C terminus of NHX1; assay type: cell-based, Arabidopsis; settings: fig. S2; cytosolic C-terminal domains
# CBD = experiment: Split-ubiquitin assay, interaction of pore domain with CBD; assay type: cell-based, Arabidopsis; settings: yeast; YNB without adenine and histidine, 3 days at 28°C
# Method in brief: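 Split-ubiquitin assay in yeast: NHX1 pore domain (residues M1–T292) was fused to Cub-PLV (pMetYCgate). The CBD (S486–G516) or the intervening loop (L453–N480) was fused to NubG (pNXgate32). KAT1 served as dimerisation positive control and CBD negative control. Double transformants were spotted on YNB with and without adenine and histidine. Expression was checked by HA/c-Myc immunoblot.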
# [5] = molecular target: CML-BD peptide, synthetic peptide of the CML18-binding motif of NHX1 (residues D485 to R518) (Arabidopsis thaliana); experiment: ITC
# [6] = molecular target: CML-BD peptide, synthetic peptide of the CML18-binding motif of NHX1 (residues D485 to R518) (Arabidopsis thaliana); experiment: ITC; remark: listed apart in the source
molecule,measurement,setting,value
CMD1: the only calmodulin protein produced in S. cerevisiae,interaction with NHX1 (Y2H),NHX1,negative results
"CML17: calmodulin-like protein of Arabidopsis, At1g32250 (protein, left off: Gal4 activation domain (vector pGADT7), end not stated, kept) MSHKVSKKLDEEQINELREIFRSFDRNKDGSLTQLELGSLLRALGVKPSPDQFETLIDKADTKSNGLVEFPEFVALVSPELLSPAKRTTPYTEEQLLRLFRIFDTDGNGFITAAELAHSMAKLGHALTVAELTGMIKEADSDGDGRINFQEFAKAINSAAFDDIWG",interaction with vacuolar NHX1 to NHX4 (Y2H),NHX1 to NHX4,failed to demonstrate interaction
"D506N (protein, UniProt Q68KI4 1-538, looked up, variant D506N) Sodium/hydrogen exchanger 1: MLDSLVSKLPSLSTSDHASVVALNLFVALLCACIVLGHLLEENRWMNESITALLIGLGTGVTILLISKGKSSHLLVFSEDLFFIYLLPPIIFNAGFQVKKKQFFRNFVTIMLFGAVGTIISCTIISLGVTQFFKKLDIGTFDLGDYLAIGAIFAATDSVCTLQVLNQDETPLLYSLVFGEGVVNDATSVVVFNAIQSFDLTHLNHEAAFHLLGNFLYLFLLSTLLGAATGLISAYVIKKLYFGRHSTDREVALMMLMAYLSYMLAELFDLSGILTVFFCGIVMSHYTWHNVTESSRITTKHTFATLSFLAETFIFLYVGMDALDIDKWRSVSDTPGTSIAVSSILMGLVMVGRAAFVFPLSFLSNLAKKNQSEKINFNMQVVIWWSGLMRGAVSMALAYNKFTRAGHTDVRGNAIMITSTITVCLFSTVVFGMLTKPLISYLLPHQNATTSMLSDDNTPKSIHIPLLDQDSFIEPSGNHNVPRPDSIRGFLTRPTRTVHYYWRQFNDSFMRPVFGGRGFVPFVPGSPTERNPPDLSKA",interaction with CML18 (Y2H),CML18 [1],lost the ability to bind CML18
same,HygB resistance / protein activity in AXT3K,"AXT3K strain [2]; YPD + HygB (50 μg/ml), 30°C",inactive; also recorded: unable to suppress the sensitivity of the nhx1 mutant to HygB
same,HygB resistance / protein activity in AXT3K,AXT3K strain [2]; in combination with H499L,inactive
same,activity irrespective of pH of growth media,AXT3K strain [3],inactive
same,vacuolar pH (pHvac),yeast vacuoles,overly acidic
"NHX1: vacuolar K+/H+ exchanger of Arabidopsis; C-terminal T435 to A538 in Y2H (protein, UniProt Q68KI4 435-538, looked up, fragment) TKPLISYLLPHQNATTSMLSDDNTPKSIHIPLLDQDSFIEPSGNHNVPRPDSIRGFLTRPTRTVHYYWRQFDDSFMRPVFGGRGFVPFVPGSPTERNPPDLSKA",interaction with CML18 (Y2H),CML18 [1],strongly; also recorded: CML18 binding was confirmed
same,HygB resistance / protein activity in AXT3K,"AXT3K strain [2]; YPD + HygB (50 μg/ml), 30°C",suppressed the HygB sensitivity
same,interaction with CML18 (BiFC),CML18 [4],interacted with CML18
same,interaction with NHX2 (BiFC),NHX2,interacted with NHX2-cYFP
same,homodimerization / heterodimerization (Y2H),C terminus of NHX1,positive results
"pore domain (TM1 to TM9): pore domain of NHX1 (residues M1 to T292) fused to Cub-PLV (protein, left off: Cub-PLV, end not stated, kept) MLDSLVSKLPSLSTSDHASVVALNLFVALLCACIVLGHLLEENRWMNESITALLIGLGTGVTILLISKGKSSHLLVFSEDLFFIYLLPPIIFNAGFQVKKKQFFRNFVTIMLFGAVGTIISCTIISLGVTQFFKKLDIGTFDLGDYLAIGAIFAATDSVCTLQVLNQDETPLLYSLVFGEGVVNDATSVVVFNAIQSFDLTHLNHEAAFHLLGNFLYLFLLSTLLGAATGLISAYVIKKLYFGRHSTDREVALMMLMAYLSYMLAELFDLSGILTVFFCGIVMSHYTWHNVT",interaction with CBD (split-ubiquitin),CBD,confirmed
"CML18, recombinant, purified (natural protein) MSCDGGKPAPAKLGDEQLAELREIFRSFDQNKDGSLTELELGSLLRSLGLKPSQDQLDTLIQKADRNNNGLVEFSEFVALVEPDLVKCPYTDDQLKAIFRMFDRDGNGYITAAELAHSMAKLGHALTAEELTGMIKEADRDGDGCIDFQEFVQAITSAAFDNAWG",Kd,[5],2210 nM
same,Kd,[6],3020 nM
same,stoichiometry N (CML-BD binding sites per CML18 monomer),[6],2
